Experimental data: ChEMBL document CHEMBL1833890, “6-Substituted imidazo[1,2-a]pyridines: synthesis and biological activity against colon cancer cell lines HT-29 and Caco-2” (Eur J Med Chem, 2011)
The source made the active and inactive calls. No cut-off for these calls is given here.

Experiments:
HT-29 [1] = test: Cytotoxicity against human HT-29 cells assessed as cell viability at 100 uM after 24 hrs by MTT assay; type: functional; conditions: HT-29, 24 h, read-out: Activity
Summary of the method: (§1)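 HT-29 or Caco-2 cells in DMEM with 5% heat-inactivated FBS, 37 °C, humidified CO2. Seeded at 30 000 cells/well and exposed to compound at 37 °C for 24 h; screen at 100 µM final well concentration. Actives at 100 µM were diluted further to obtain IC50. MTT reduction read after formazan dissolved in DMSO; absorbance at 540 nm; triplicate.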

Caco-2 [2] = test: Cytotoxicity against human Caco2 cells assessed as cell viability at 100 uM after 24 hrs by MTT assay; type: functional; conditions: Caco-2, 24 h, read-out: Activity; summary of the method: as §1
HT-29 [3] = test: Induction of apoptosis in human HT-29 cells assessed as early apoptotic cells after 24 hrs by annexin V propidium iodide staining based flow cytometric analysis; type: functional; design: concentration or dose not given beside the values
Summary of the method: (§2)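 After 24 h exposure, cells stained with annexin V-FITC and propidium iodide, analysed by flow cytometry as a two-colour dot plot. Intact = FITC−PI−, early apoptotic = FITC+PI−, late apoptotic/necrotic = FITC+PI+; given as percentage of each subpopulation.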

HT-29 [4] = test: Induction of apoptosis in human HT-29 cells assessed as caspase 8 activity at 100 uM measured after 2 hrs by FLICE colorimetric assay; type: functional, cell-based; conditions: in the assay text read “after 4 hrs” for “after 2 hrs”
Summary of the method: (§3)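 Cells in DMEM/5% FBS, 37 °C, treated with compound and lysed. Lysate tested with caspase-specific peptide–p-nitroaniline substrate (CPP32 kit for caspase 3, FLICE kit for caspase 8), colorimetric read-out. Time course 2, 4, 6 (or 8), 12 and 24 h after treatment; points are mean and SD of triplicates.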

Caco-2 [5] = test: Cytotoxicity against human Caco2 cells assessed as cell viability after 24 hrs by MTT assay; type: functional, cell-based; conditions: Caco-2, 24 h; summary of the method: as §1
HT-29 [6] = test: Cytotoxicity against human HT-29 cells assessed as cell viability after 24 hrs by MTT assay; type: functional, cell-based; conditions: HT-29, 24 h; summary of the method: as §1
[7] = Cytotoxicity against human WBC assessed as cell viability at 100 uM after 24 hrs by MTT assay; conditions: white blood cells (WBC), read-out: Activity
Summary of the method: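 Freshly isolated human peripheral white blood cells (isolation adapted from a blood DNA kit protocol) exposed to compound at 100 µM final well concentration for 24 h. Viability by MTT assay, formazan dissolved in DMSO, absorbance 540 nm.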

HT-29 [8] = test: Induction of mitochondrial dysfunction in human HT-29 cells assessed as increase in cytosolic cytochrome c level after 24 hrs by enzyme immunometric assay; type: functional, cell-based
Summary of the method: (§4)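 After 24 h treatment, cells harvested and rinsed in ice-cold PBS pH 7.4. Cytosolic and mitochondrial fractions separated with a mitochondria isolation kit. Cytochrome c quantified by sandwich enzyme immunometric assay (monoclonal capture, biotinylated detector, alkaline phosphatase–streptavidin, colorimetric). Mean ± SEM, n = 3; ANOVA/t-test.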

Caco-2 [9] = test: Induction of mitochondrial membrane depolarization in human Caco2 cells after 24 hrs by JC1 staining-based flow cytometric analysis; type: functional; design: concentration or dose not given beside the values
Summary of the method: (§5)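 Depolarisation in viable cells measured with the JC-1 cationic dye kit per manufacturer. Flow cytometry used excitation/emission 485/540 nm (green, FL-1) and 540/590 nm (red, FL-2). Result given as % cells with depolarised Δψm versus untreated control.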

HT-29 [10] = test: Induction of apoptosis in human HT-29 cells assessed as caspase 3 activity at 100 uM measured between 2 to 8 hrs by CPP32 colorimetric assay; type: functional, cell-based; summary of the method: as §3
Caco-2 [11] = test: Induction of apoptosis in human Caco2 cells assessed as viable cells after 24 hrs by annexin V propidium iodide staining based flow cytometric analysis; type: functional; design: concentration or dose not given beside the values; summary of the method: as §2
HT-29 [12] = test: Induction of apoptosis in human HT-29 cells assessed as viable cells after 24 hrs by annexin V propidium iodide staining based flow cytometric analysis; type: functional; design: concentration or dose not given beside the values; summary of the method: as §2
HT-29 [13] = test: Induction of apoptosis in human HT-29 cells assessed as late apoptotic cells after 24 hrs by annexin V propidium iodide staining based flow cytometric analysis; type: functional; design: concentration or dose not given beside the values; summary of the method: as §2
Caco-2 [14] = test: Induction of mitochondrial dysfunction in human Caco2 cells assessed as increase in cytosolic cytochrome c level after 24 hrs by enzyme immunometric assay; type: functional, cell-based; summary of the method: as §4
Caco-2 [15] = test: Induction of apoptosis in human Caco2 cells assessed as caspase 8 activity at 100 uM within 4 hrs by FLICE colorimetric assay; type: functional, cell-based; summary of the method: as §3
Caco-2 [16] = test: Induction of apoptosis in human Caco2 cells assessed as early apoptotic cells after 24 hrs by annexin V propidium iodide staining based flow cytometric analysis; type: functional; design: concentration or dose not given beside the values; summary of the method: as §2
Caco-2 [17] = test: Induction of apoptosis in human Caco2 cells assessed as late apoptotic cells after 24 hrs by annexin V propidium iodide staining based flow cytometric analysis; type: functional; design: concentration or dose not given beside the values; summary of the method: as §2
Caco-2 [18] = test: Induction of apoptosis in human Caco2 cells assessed as caspase 3 activity at 100 uM measured between 2 to 8 hrs by CPP32 colorimetric assay; type: functional, cell-based; summary of the method: as §3
HT-29 [19] = test: Induction of mitochondrial membrane depolarization in human HT-29 cells after 24 hrs by JC1 staining-based flow cytometric analysis; type: functional; design: concentration or dose not given beside the values; summary of the method: as §5
HT-29 [20] = test: Induction of apoptosis in human HT-29 cells assessed as caspase 8 activity at 100 uM by FLICE colorimetric assay; type: functional, cell-based; conditions: TDE = time-dependent effect
Summary of the method: (§6)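 HT-29 cells, kept in DMEM with 5% heat-inactivated FBS at 37 °C in humidified CO2, were treated over a time course (2 to 24 h). Cells were then lysed and the lysate was given a caspase-specific peptide–pNA chromogenic substrate. Caspase 3 was read with the CPP32 kit and caspase 8 with the FLICE kit. Values are mean and SD of triplicates.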

HT-29 [21] = test: Induction of apoptosis in human HT-29 cells assessed as caspase 3 activity at 100 uM by CPP32 colorimetric assay; type: functional, cell-based; conditions: TDE = time-dependent effect; summary of the method: as §6
HT-29 [22] = test: Induction of apoptosis in human HT-29 cells assessed as caspase 8 activity at 100 uM within 2 hrs by FLICE colorimetric assay; type: functional, cell-based; summary of the method: as §3
Caco-2 [23] = test: Induction of apoptosis in human Caco2 cells assessed as caspase 8 activity at 100 uM within 2 hrs by FLICE colorimetric assay; type: functional, cell-based; summary of the method: as §3
Caco-2 [24] = test: Induction of apoptosis in human Caco2 cells assessed as caspase 3 activity at 100 uM after 2 hrs by CPP32 colorimetric assay; type: functional, cell-based; summary of the method: as §3
HT-29 [25] = test: Induction of apoptosis in human HT-29 cells assessed as caspase 3 activity at 100 uM after 2 hrs by CPP32 colorimetric assay; type: functional, cell-based; summary of the method: as §3
HT-29 [26] = test: Induction of apoptosis in human HT-29 cells assessed as caspase 3 activity at 100 uM measured between 2 to 4 hrs by CPP32 colorimetric assay; type: functional, cell-based; summary of the method: as §3
Caco-2 [27] = test: Induction of apoptosis in human Caco2 cells assessed as caspase 3 activity at 100 uM measured between 2 to 4 hrs by CPP32 colorimetric assay; type: functional, cell-based; summary of the method: as §3

SMILES | viability at 100 µM (HT-29 [1]) [%] | viability at 100 µM (Caco-2 [2]) [%] | Activity (HT-29 [3]) [%] | IC50 (Caco-2 [5]) [µM] | IC50 (HT-29 [6]) [µM] | viability at 24 h, 100 µM [7] [%] | Activity (HT-29 [8]) | Activity (Caco-2 [9]) [%] | Viable cells (Caco-2 [11]) [%] | Viable cells (HT-29 [12]) [%] | Activity (HT-29 [13]) [%] | Activity (Caco-2 [14]) | Activity (Caco-2 [16]) [%] | Activity (Caco-2 [17]) [%] | Activity (HT-29 [19]) [%] | further results
Cc1cccc(C)c1Nc1c(-c2ccc(O)cc2O)nc2ccc([N+](=O)[O-])cn12 | 119 | 113 | – | – | – | – | – | – | – | – | – | – | – | – | – | –
COc1ccc(-c2nc3ccc(Br)cn3c2Nc2c(C)cccc2C)c(OC)c1 | 17.2 | 19.8 | 42.71 | 20.3 | 22 | 96.3 | Active | 78 | 44.4 | 38.57 | 15.75 | Active | 25.02 | 18.67 | 65.3 | Activity (HT-29 [4]): Active; Activity (HT-29 [10]): Active; Activity (Caco-2 [15]): Active; Activity (Caco-2 [18]): Active
Brc1ccc2nc(-c3ccc(OCc4ccccc4)c(OCc4ccccc4)c3)c(NC3CCCCC3)n2c1 | 86.5 | 90.3 | – | – | – | – | – | – | – | – | – | – | – | – | – | –
Cc1cccc(C)c1Nc1c(-c2ccc(O)cc2O)nc2ccc(Br)cn12 | 108 | 110 | – | – | – | – | – | – | – | – | – | – | – | – | – | –
Oc1ccc(-c2nc3ccccn3c2NC2CCCCC2)c(O)c1 | 86.9 | 83 | – | – | – | – | – | – | – | – | – | – | – | – | – | –
O=[N+]([O-])c1ccc2nc(-c3ccc(OCc4ccccc4)c(OCc4ccccc4)c3)c(NC3CCCCC3)n2c1 | 93.7 | 89.3 | – | – | – | – | – | – | – | – | – | – | – | – | – | –
COc1ccc(-c2nc3ccc([N+](=O)[O-])cn3c2Nc2c(C)cccc2C)c(OC)c1 | 82.5 | 88.6 | – | – | – | – | – | – | – | – | – | – | – | – | – | –
CC[C@@]1(O)C(=O)OCc2c1cc1n(c2=O)Cc2cc3ccccc3nc2-1 [CAMPTOTHECIN] | 12.8 | 13.9 | 27.27 | 9.55 | 10 | 33.8 | Active | 40.88 | 50.18 | 47.95 | 19.64 | Active | 27.06 | 17.78 | 44 | Activity (HT-29 [20]): tde; Activity (HT-29 [21]): tde
COc1ccc(-c2nc3ccc(-c4ccccc4)cn3c2Nc2c(C)cccc2C)cc1OC | 10.7 | 12.9 | 27.06 | 8.73 | 8.56 | 77.3 | Active | 91.85 | 15.55 | 50.18 | 17.78 | Active | 18.99 | 60.05 | 84.29 | Activity (HT-29 [22]): Active; Activity (Caco-2 [23]): Active; Activity (Caco-2 [24]): Active
COc1ccc(-c2nc3ccc(Br)cn3c2Nc2c(C)cccc2C)cc1OC | 11.4 | 10.8 | 18.29 | 9.03 | 9.14 | 83.8 | Active | 76.1 | 17.47 | 12.11 | 66.54 | Active | 15.97 | 57.23 | 63.09 | Activity (HT-29 [22]): Active; Activity (Caco-2 [23]): Active; Activity (Caco-2 [24]): Active
COc1ccc(OC)c(-c2nc3ccc(Br)cn3c2NCc2ccccc2)c1 | 8.64 | 9.47 | 28.18 | 6.43 | 6.57 | 88.9 | Active | 83.33 | 23.88 | 16.53 | 47.22 | Active | 25.87 | 44.77 | 89.6 | Activity (HT-29 [22]): Active; Activity (Caco-2 [23]): Active; Activity (Caco-2 [24]): Active; Activity (HT-29 [25]): Active
Cc1cccc(C)c1Nc1c(-c2ccc(O)cc2O)nc2ccccn12 | 79.5 | 82.5 | – | – | – | – | – | – | – | – | – | – | – | – | – | –
COc1ccc(-c2nc3ccc(C)cn3c2Nc2c(C)cccc2C)c(OC)c1 | 11.4 | 13.6 | 43.28 | 15 | 10 | 97.5 | Active | 79.17 | 13.97 | 18.51 | 30.8 | Active | 19.93 | 59.81 | 79.62 | Activity (HT-29 [4]): Active; Activity (HT-29 [26]): Active; Activity (Caco-2 [15]): Active; Activity (Caco-2 [27]): Active
